A selection: hits, their analogues and other compounds. The true share with any hit is near 2.5%.
SENP8 block-1: SENP8 (human) protease inhibition | recombinant SENP8, Nedd8 substrate fluorescence | inhibition, % at 20 µM | 360,000 tested, 0.64% active; in the data active means inhibition mostly above about 40%, no sharp cut-off; inactive means mostly below about 27%
Target sequence (Q96LD8 whole entry, looked up): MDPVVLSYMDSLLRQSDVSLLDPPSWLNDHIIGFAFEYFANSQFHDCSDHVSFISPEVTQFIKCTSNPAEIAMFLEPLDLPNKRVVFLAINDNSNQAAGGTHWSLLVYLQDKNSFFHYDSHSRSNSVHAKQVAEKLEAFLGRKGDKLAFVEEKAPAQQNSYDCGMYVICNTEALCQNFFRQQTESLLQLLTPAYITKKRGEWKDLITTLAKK
SENP8 block-2: inhibitors of human SENP8 protease | Q96LD8 | purified SENP8, Z-RLRGG-aminoluciferin cleavage, luminescence | inhibition, % at 10 µM | 330,000 tested, 1.2% active | AID 2540; in the data active means inhibition above about 50%
SENP1 inh: inhibitors of human SENP1 SUMO protease catalytic domain. Q9P0U3. recombinant SENP1 catalytic domain, CyPet-SUMO1-YPet FRET cleavage. inhibition, % at 10 µM. 360,000 tested, 0.21% active. AID 624204;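 active means inhibition at least 30% at 10 µM, raw YFP signal under a set limit, fluorescence ratio 0.5 to 1.5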
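System: Recombinant human SENP1 catalytic domain, His6-tagged | Incubation: Enzyme reaction for 50 min at room temperature, dark | Medium: Tris pH 8 with BME, BSA, NP40 and catalase | Also added: 25 nM SUMO1 FRET substrate | Compound: 10 µM single point, 0.5% DMSO | Measured by: FRET fluorescence in CFP and YFP emission channels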
SENP7 block: SENP7 protease inhibition | Q9BQF6 | recombinant SENP7, Z-RLRGG-aminoluciferin luminescence, 40 min | inhibition, % at 5 µM | 330,000 tested, 1.5% active | AID 434973;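 active means inhibition above about 50% at the single test dose, limit read from the data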
Target sequence (Q9BQF6 706-1050 limits assumed): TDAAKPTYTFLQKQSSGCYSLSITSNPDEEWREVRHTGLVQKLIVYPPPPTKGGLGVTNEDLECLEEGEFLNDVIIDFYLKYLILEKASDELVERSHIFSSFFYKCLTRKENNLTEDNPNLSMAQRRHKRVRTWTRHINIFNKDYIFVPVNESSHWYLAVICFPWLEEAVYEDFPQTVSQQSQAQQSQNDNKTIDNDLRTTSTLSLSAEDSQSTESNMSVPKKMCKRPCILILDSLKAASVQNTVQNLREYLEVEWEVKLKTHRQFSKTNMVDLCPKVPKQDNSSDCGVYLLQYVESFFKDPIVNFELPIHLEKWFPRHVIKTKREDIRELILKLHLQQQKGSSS
SENP6 block: SENP6 protease inhibition; Q9GZR1; Recombinant SENP6 catalytic domain, aminoluciferin luminescence; inhibition, % at 10 µM; 330,000 tested, 1.8% active;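 active means inhibition above about 50% at the single tested dose, limit read from the data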
SENP8 conf: confirmation of human SENP8 protease inhibitors. shares compounds with SENP7 block. Recombinant SENP8, Z-RLRGG-aminoluciferin luminescence, 60 min. inhibition, % at 12.5 µM. 6,200 tested, 40% active. AID 488912;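 active means mean inhibition across replicates above about 50%, limit read from the data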
SENP6 confirm: human SENP6 inhibition, confirmed; inhibition, % at 12.5 µM; shares compounds with SENP7 block; 6,200 tested, 58% active; AID 488915; recombinant SENP6, Z-RLRGG-aminoluciferin luminescence
SENP7 conf: human SENP7 inhibition, confirmed. recombinant SENP7, Z-RLRGG-aminoluciferin luminescence, 40 min. shares compounds with SENP7 block. inhibition, % at 12.5 µM. 6,200 tested, 69% active
Casp3 select: selectivity test for SENP inhibitors: human caspase-3 inhibition. shares compounds with SENP7 block. purified caspase-3, Z-DEVD-aminoluciferin luminescence, 60 min. inhibition, % at 12.5 µM. 6,200 tested, 60% active;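 active means mean inhibition above about 50%, limit read from the data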
Luc interf: luminescence interference (SENP counter-screen); inhibition, % at 12.5 µM; Pre-incubated SENP8/Z-RLRGG-aminoluciferin, luciferase luminescence interference; AID 488919; 6,200 tested, 39% active; shares compounds with SENP7 block;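 active means mean inhibition above about 50% when retested at one dose, limit read from the data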
Of the large screens only hits and unclear results are named; the others gave an inactive call (follow-up assays come after a bar, where shown).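 How the source made its calls, unless noted: active means mean inhibition above about 50% in the one-dose retest (limit read from the data); inactive means the rest.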

COc1ccc(-c2cc3nc4n(c(=O)c3s2)CCC4)cc1	SENP8 block-2 91, SENP7 block 96, SENP6 block 95 | SENP8 conf inactive | SENP6 confirm 62 | SENP7 conf 81 | Casp3 select 76 | Luc interf inactive
COc1ccc(/C=C2\CCC(C3CCCC3)C2=O)cc1 (centres undefined)	SENP8 block-2 77.4, SENP7 block 90.0, SENP6 block 54.4 | SENP8 conf inactive | SENP6 confirm inactive | SENP7 conf inactive | Casp3 select 69.2 | Luc interf inactive
COc1ccccc1CCNC(=O)CNC(=O)c1ccc2ccccc2c1	none
CCOC(=O)c1sc(NC(=O)c2ccc(CC)s2)nc1C	SENP7 block 67 | SENP8 conf inactive | SENP6 confirm inactive | SENP7 conf inactive | Casp3 select inactive | Luc interf inactive
O=C(NNc1nc(N2CCOCC2)nc(N2CCOCC2)n1)Nc1ccc(Cl)cc1	none (no result: SENP8 block-1, SENP1 inh)
Cc1c(NC(=O)COc2ncnc3ccccc23)c(=O)n(-c2ccccc2)n1C	none
O=C(Nc1ccc2ccccc2n1)c1ccccc1Br	SENP8 block-2 77.2, SENP7 block 83.8, SENP6 block 79.1 | SENP8 conf inactive | SENP6 confirm 80.1 | SENP7 conf 97.2 | Casp3 select 81.5 | Luc interf inactive
O=[N+]([O-])c1ccc(N/N=C/c2ccccc2O)cc1	SENP8 block-2 58, SENP6 block 70 | SENP8 conf inactive | SENP6 confirm inactive | SENP7 conf 83 | Casp3 select inactive | Luc interf inactive
O=c1[nH]c2ccccc2nc1/C=C/c1ccc(Cl)cc1	SENP7 block 72 | SENP8 conf inactive | SENP6 confirm inactive | SENP7 conf inactive | Casp3 select inactive | Luc interf inactive
C/C=C/c1ccc(O)c(OC)c1	none
COc1cccc(N=Nc2ccc3ccccc3c2O)c1	SENP8 block-2 95.7, SENP7 block 99.7, SENP6 block 88.7 | SENP8 conf inactive | SENP6 confirm inactive | SENP7 conf inactive | Casp3 select 92.2 | Luc interf inactive
Cn1cc(Br)c(C(=O)NNC(=O)Nc2ccccc2C(F)(F)F)n1	none
CC(C)CNc1ncnc2c1ncn2[C@H]1CN(Cc2ccc(-c3ccccc3)cc2)C[C@@H](CO)O1	none (no result: SENP8 block-2, SENP7 block, SENP6 block)
CC(/C=N/N1CCN(c2ccccn2)CC1)=C\c1ccccc1	SENP7 block 63, SENP6 block 59
O=C(O)c1ccc(N/N=C/c2ccc(-c3ccccc3Cl)o2)cc1	SENP8 block-2 96.8, SENP7 block 87.6, SENP6 block 97.6 | SENP8 conf 99.4 | SENP6 confirm 100.5 | SENP7 conf 103.1 | Casp3 select 66.2 | Luc interf 97.3
COc1cc(OC)c(OC)cc1/C=C1\CCC(C2CCCC2)C1=O (centres undefined)	none
Cc1c(C(=O)NCCSCc2cccc(C(F)(F)F)c2)cnn1-c1ccc(Cl)cc1	none
CCCCc1ccc(CC2S/C(=C(\C#N)C(=O)N3CCOCC3)N(c3ccccc3)C2=O)cc1 (centres undefined)	SENP1 inh 34
O=C(O)COc1ccccc1/C=N/NC(=O)CSc1nc2ccccc2n1Cc1ccc(Cl)cc1	none
Cc1ccccc1/C(N)=N/OC(=O)/C=C/c1ccccc1	SENP7 block 60, SENP6 block 67 | SENP8 conf 51 | SENP6 confirm 52 | SENP7 conf 83 | Casp3 select 71 | Luc interf 64
CC1CN(C(=O)CCNS(=O)(=O)c2ccc(Br)cc2)CC(C)O1 (centres undefined)	none
O=C(Nc1ccc(C(=O)N2CCCCC2)cc1)[C@H]1O[C@@H](n2ccc(=O)[nH]c2=O)[C@H](O)[C@@H]1O	none (no result: SENP8 block-2, SENP7 block, SENP6 block)
Cc1ccc(S(=O)(=O)N(C)c2ccc(C(=O)Nc3c(C)n(C)n(-c4ccccc4)c3=O)cc2)cc1	none
C(=N\Nc1nc2ccccc2s1)/c1ccc2c(c1)OCO2	SENP8 block-2 55, SENP7 block 89, SENP6 block 67
CCOC(=O)c1sc(NC(=O)c2ccc(S(=O)(=O)N(C)C)cc2)nc1C	none
CCC1(c2ccc(F)cc2)NC(=O)N(CC(=O)N(C)C2CCS(=O)(=O)C2)C1=O (centres undefined)	none
O=C(Nc1cccc(S(=O)(=O)N2CCCCCC2)c1)c1ccc2ccccc2n1	none
O=[N+]([O-])c1ccccc1-c1nc(-c2ccc(Br)o2)no1	none
O=C(c1ccco1)c1coc2c1cc(O)c1ccccc12	SENP6 block 60.2 | SENP8 conf inactive | SENP6 confirm inactive | SENP7 conf inactive | Casp3 select inactive | Luc interf inactive
CC(C)c1nnc(NC(=O)c2sc3ccccc3c2Cl)s1	none
Cc1cnc(NC(=O)c2sc3ccccc3c2Cl)s1	SENP8 block-2 66.1, SENP7 block 84.0, SENP6 block 80.2 | SENP8 conf inactive | SENP6 confirm inactive | SENP7 conf 53.0 | Casp3 select inactive | Luc interf inactive
N/C(=N\OC(=O)c1cccc(F)c1)c1ccccc1	SENP8 block-2 77.1, SENP7 block 95.5, SENP6 block 90.9 | SENP8 conf 82.6 | SENP6 confirm 84.7 | SENP7 conf 97.2 | Casp3 select 92.3 | Luc interf 78.5
O=C(CN1C(=O)NC(c2ccccc2)(c2ccccc2)C1=O)c1c[nH]c2ccccc12	none (no result: SENP8 block-1, SENP1 inh)
COc1ccc(/C=N/Nc2nc(=O)[nH]nc2C)cc1[N+](=O)[O-]	none
N#C/C(=N\Nc1cccc(Cl)c1)C(=O)c1ccccc1	SENP8 block-2 68.9, SENP6 block 86.7 | SENP8 conf inactive | SENP6 confirm 73.5 | SENP7 conf 76.1 | Casp3 select inactive | Luc interf 72.2
Nc1ccccc1Sc1nc2ccccc2[nH]1	SENP8 block-2 57.2, SENP6 block 61.2 | SENP8 conf 60.8 | SENP6 confirm 57.7 | SENP7 conf 84.1 | Casp3 select 85.7 | Luc interf 71.6
c1ccc(-c2ccc(-c3nc(-c4ccncc4)no3)cc2)cc1	SENP8 block-2 82.9, SENP6 block 90.9 | SENP8 conf inactive | SENP6 confirm inactive | SENP7 conf inactive | Casp3 select 71.7 | Luc interf inactive

From PubChem BioAssay
